Test results as given in ChEMBL document CHEMBL1132244, “Benzodiazepine receptor ligands. 4. Synthesis and pharmacological evaluation of 3-heteroaryl-8-chloropyrazolo[5,1-c][1,2,4] benzotriazine 5-oxides” (J Med Chem, 1999).

Columns and labels:
[1] = molecular target: T1, GABA-A receptor; anion channel (Bos taurus) (UniProt P10063+P08220+P20237+P08219+P10064+P22300); test: Percentage inhibition of [3H]Ro-151788 binding to GABA-A benzodiazepine receptor in bovine brain membrane at 10 uM; format: cell membranes
Procedure, shortened: (§1)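 Washed bovine cerebral cortex membranes, with endogenous GABA removed by Triton X-100/37 °C washes, incubated with ~0.2 nM [3H]Ro15-1788 (Kd 0.60 nM) in 50 mM Tris-citrate pH 7.4 for 90 min at 0 °C, then filtered. Nonspecific binding defined with 10 μM diazepam. Screening at 10 μM; Ki from IC50 by Cheng–Prusoff; five determinations, mean ± SEM.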

[2] = molecular target: T1, GABA-A receptor; anion channel (Bos taurus); test: The GABA ratio (GR) = IC50 compound + 10 uM GABA, performed in five independent experiments was calculated for the compound.; format: protein-complex assay
Procedure, shortened: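 [3H]Ro15-1788 displacement from GABA-depleted bovine cortex membranes (0.2 nM ligand, 90 min, 0 °C, Tris-citrate pH 7.4). IC50 measured without and with 10 μM GABA and the ratio taken; five independent experiments.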

[3] = molecular target: GABA-A receptor; anion channel; test: Displacement of [3H]Ro-151788 from GABA-A benzodiazepine receptor of bovine brain membranes; format: cell membranes, Bos taurus; procedure, shortened: as §1
[4] = system: Mus musculus; test: The antianxiety activity for the compound at a dose of 0.3 mg/kg was evaluated as number of crosses by mice in the light/dark box experiment. p<0.05; format: functional
[5] = system: Mus musculus; test: The antianxiety activity for the compound at a dose of 1 mg/kg was evaluated as number of crosses by mice in the light/dark box experiment.; format: functional
[6] = system: Mus musculus; test: The antianxiety activity for the compound at a dose of 3 mg/kg was evaluated as number of crosses by mice in the light/dark box experiment.; format: functional
[7] = system: Mus musculus; test: Muscle relaxant effect measured by rotarod test at 0.1 mg/Kg dose in mice; format: functional
[8] = system: Mus musculus; test: Muscle relaxant effect measured by rotarod test at 0.3 mg/Kg dose in mice; format: functional
[9] = system: Mus musculus; test: Muscle relaxant effect measured by rotarod test at 1 mg/Kg dose in mice; format: functional
[10] = system: Mus musculus; test: Muscle relaxant effect measured by rotarod test at 3 mg/Kg dose in mice; format: functional
[11] = system: Mus musculus; test: The percentage time in light by the animals was calculated for the compound at a dose of 0.3 mg/kg in the light/dark box experiment.; format: functional
[12] = system: Mus musculus; test: The percentage time in light by the animals was calculated for the compound at a dose of 1 mg/kg in the light/dark box experiment*** indicates P<0.001.; format: functional
[13] = system: Mus musculus; test: The percentage time in light by the animals was calculated for the compound at a dose of 3 mg/kg in the light/dark box experiment.; format: functional
[14] = system: Mus musculus; test: Anticonvulsant activity against PTZ induced attacks at 30 mg/kg dose 13d and 100 mg/kg Flumazenil; format: functional
Procedure, shortened: (§2)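 Male Swiss-Webster mice (22–26 g) received drug in 1% CMC (10 mL/kg) 30 min before the test, or flumazenil 40 min before. Pentylenetetrazole was then given at 75 mg/kg sc, and generalized tonic-clonic seizures were scored over the following 30 min. The incidence of non-convulsing mice was analysed by χ² test.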

[15] = system: Mus musculus; test: Muscle relaxant effect measured by rotarod test at 30 mg/kg dose 13d and 100 mg/kg Flumazenil; format: functional
[16] = species: Mus musculus; test: Anticonvulsant activity against PTZ induced atacks; format: functional; procedure, shortened: as §2
[17] = species: Mus musculus; test: Antianxiety activity was measured based on light/dark box thus calculated no of crosses of mice; format: functional
[18] = species: Mus musculus; test: Muscle relaxant effect measured by rotarod test; format: functional
[19] = species: Mus musculus; test: Antianxiety activity was measured based on light/dark box thus calculated % time in light of mice; format: functional

CC(C)(C)OC(=O)Nc1cnn2c1n[n+]([O-])c1ccc(Cl)cc12
inhibition [1]: 0%

CN1C(=O)CN=C(c2ccccc2)c2cc(Cl)ccc21
GR [2]: 1.5

[O-][n+]1nc2c(-c3nc[nH]n3)cnn2c2cc(Cl)ccc21
inhibition [1]: 44.4%

Nc1cnn2c1n[n+]([O-])c1ccc(Cl)cc12
inhibition [1]: 33.9%

[O-][n+]1nc2c(-n3cccc3)cnn2c2cc(Cl)ccc21
Ki [3]: 61.5 nM | inhibition [1]: 87.5% | GR [2]: 1.24

CN1C(=O)CN=C(c2ccccc2)c2cc(Cl)ccc21 [DIAZEPAM]
No. of crosses [4]: 22 | No. of crosses [5]: 28.5 | No. of crosses [6]: 16.5 | No. of falls [7]: 0.23 | No. of falls [8]: 0.56 | No. of falls [9]: 0.73 | No. of falls [10]: 1.4 | Time in light [11]: 95.5% | Time in light [12]: 144.9% | Time in light [13]: 211.1%

O=C(N/C=N/O)c1cnn2c1n[n+]([O-])c1ccc(Cl)cc12
inhibition [1]: 0%

CCOC(=O)c1ncn2c1CN(C)C(=O)c1cc(F)ccc1-2.[O-][n+]1nc2c(-c3ccsc3)cnn2c2cc(Cl)ccc21
Attacks [14]: 36.4% | No. of falls [15]: 0.64

CCOC(=O)c1ncn2c1CN(C)C(=O)c1cc(F)ccc1-2 [FLUMAZENIL]
Attacks [16]: 0% | No. of crosses [17]: 15.2 | No. of falls [18]: 0.4 | Time in flight [19]: 114.8%

[O-][n+]1nc2c(-c3cnoc3)cnn2c2cc(Cl)ccc21
inhibition [1]: 66%

Cc1n[nH]c(-c2cnn3c2n[n+]([O-])c2ccc(Cl)cc23)n1
inhibition [1]: 15.2%
